Measurements from ChEMBL document CHEMBL1124947, “Cationic antiprotozoal drugs. Trypanocidal activity of 2-(4'-formylphenyl)imidazo[1,2-a]pyridinium guanylhydrazones and related derivatives of quaternary heteroaromatic compounds” (J Med Chem, 1990).

Tests used:
Assay type in all cases: functional
[1] = tested on: Mus musculus; test: Trypanocidal Activity at I.C.E. value 0.89 when administered subcutaneously.
How it was run: (§1)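 Mice, in groups of five per dose, were given a standard inoculum of blood-stage T. rhodesiense that is lethal to all untreated controls, then dosed subcutaneously. Usually 11 dose levels were used (2^n × 0.42 mg/kg).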

[2] = tested on: Trypanosoma brucei rhodesiense; test: In Vitro measurement of inhibition of thymidine uptake in cell culture of Trypanosoma rhodesiense; details: read-out: ID50 (the source's name)
How it was run: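 Parasites harvested from infected rats and incubated 3 h across a drug concentration series, usually 0.1–100 µg/mL. Incorporation of radiolabeled thymidine measured. ID50 is the concentration (µg/mL) producing 50% inhibition.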

[3] = tested on: Trypanosoma brucei rhodesiense; test: In Vitro measurement of inhibition of leucine uptake in cell culture of Trypanosoma rhodesiense; details: read-out: ID50 (the source's name)
How it was run: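 Trypanosomes harvested from infected rats, cultured 3 h with several concentrations of drug, usually 0.1–100 µg/mL. Radiolabeled L-leucine uptake measured. ID50 is the concentration in µg/mL giving 50% inhibition of incorporation.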

[4] = tested on: Mus musculus; test: Trypanocidal Activity at I.C.E. value 0.20 when administered subcutaneously.
[5] = tested on: Mus musculus; test: Trypanocidal Activity at I.C.E. value 0.36 when administered perorally.
[6] = tested on: Mus musculus; test: Trypanocidal Activity at I.C.E. value 0.70 when administered perorally.
[7] = tested on: Mus musculus; test: Trypanocidal Activity at I.C.E. value 0.54 when administered subcutaneously.
How it was run: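 Blood-stage T. rhodesiense infection came from a standard inoculum lethal to all untreated mice. Drug was given by subcutaneous injection to groups of five mice. Survival beyond 30 days counted as cure. […] Sub-curative doses scored 0, and data were normalized at each dose.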

[8] = tested on: Mus musculus; test: Trypanocidal Activity at I.C.E. value 0.59 when administered perorally.
[9] = tested on: Mus musculus; test: Trypanocidal Activity at I.C.E. value 0.85 when administered subcutaneously.; how it was run: as §1

C[n+]1c(/C=C/c2ccc(/C=N/NC(=N)N)cc2)cn2ccccc21.Cc1ccc(S(=O)(=O)O)cc1.Cc1ccc(S(=O)(=O)[O-])cc1
CD50 [1]: 0.1 mg/kg
IC50 [2]: 2.7 µg/mL
IC50 [3]: 9.3 µg/mL

Br.CN(C)C(=N)N/N=C/c1ccc(-c2c([N+](=O)[O-])n3ccccc3[n+]2C)cc1.[Br-]
CD50 [4]: 0.8 mg/kg
CD50 [5]: 53 mg/kg

Br.C[n+]1c(-c2ccc(/C=N/NC(=N)N3CCCC3)cc2)cn2ccsc21.[Br-]
CD50 [6]: 3.3 mg/kg
CD50 [7]: 0.1 mg/kg

C[n+]1c(-c2ccc(/C=N/NC(=N)NO)cc2)cn2ccccc21.Cc1ccc(S(=O)(=O)O)cc1.Cc1ccc(S(=O)(=O)[O-])cc1
CD50 [8]: 6.6 mg/kg
CD50 [9]: 0.8 mg/kg
